# Compound activity deposited in PubChem BioAssay by several laboratories.
# The list is not random: actives were taken first. Their share in the collection is about 6.4%.
# H69AR inhibit – blocks growth of human H69AR lung tumor cells | H69AR lung tumor viability, ATP luminescence, 72 h; active compounds read low | viability, % at 10 µM | hit rate 6% among 85,000 | AID 598;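 active = viability at or below 40%; inactive = viability above 40%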;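 also: multidrug resistant small cell line overexpressing MRP-1 efflux transporter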
# HUVEC prolif 384 – human endothelial cell proliferation inhibition. hit rate 1.1% among 86,000. HUVEC proliferation, CellTiter-Glo luminescence, 72 h; active compounds read low. viability, % at 10 µM (by protocol);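 active = viability at or below 30%; inactive = viability above 30%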
# Ecoli tolC – E. coli tolC mutant growth inhibition; AID 573; E. coli BW25113 tolC mutant growth, OD615; growth inhibition, % at 10 µM (by protocol); hit rate 2.2% among 65,000;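 active = growth inhibition at or above a cutoff equal to the mean over every tested compound plus 3 SD, cut at about 60% in these data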;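 also: growth measured after 20 h incubation at 37 °C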
#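 Test system – E. coli BW25113 ΔtolC::kan, tolC deletion mutant strain · Detection – OD at 615 nm · Buffer or medium – LB with kanamycin 50 µg/mL · Times – 20 h compound exposure of bacteria at 37 °C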
# Lung fibro prol – blocks proliferation of human lung fibroblasts; viability, % at 10 µM; LL 47 human lung fibroblast viability, ATP luminescence; active compounds read low; hit rate 1.1% among 85,000;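 active = viability at or below 50% in the single dose screen; inactive = viability above 50%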;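 also: compound exposure lasted 72 h before the ATP readout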
#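 Test system: LL 47 human lung fibroblasts; Quantity: 1,150 cells/well; Buffer or medium: IMEM plus 15% FBS; Dosing: tenfold compound dosing solution, DMSO at 0.1%; Timing: overnight cell rest, 72 h compound treatment at 37 °C; Detection: ATP-based CellTiter-Glo luminescent readout; Read-out basis: viability percentage against median untreated-cell control; Controls: cell-only wells, no compound.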
# Jurkat viability – cytotoxic compounds reducing Jurkat cell viability; AID 463; inhibition, % at 4 µM; Jurkat E6.1 viability, ATP luminescence, 48 h; hit rate 1.2% among 56,000;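 active = inhibition above the mean inhibition of all tested compounds plus 3 SD, cut at about 28% in these data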
# E coli WT exp – blocks growth of wild type E. coli BW25113. OD600 absorbance. growth inhibition, % at 100 µM. hit rate 0.15% among 98,000;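 active = growth inhibition above about 50% at one test dose, limit read from the data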;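 also: growth measured after 20 h incubation at 37 °C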
# Hits are given with their value; - = inactive; . = not tested or not shown.
SMILES,H69AR inhibit,HUVEC prolif 384,Ecoli tolC,Lung fibro prol,Jurkat viability,E coli WT exp
COc1ccc(C(=O)N2CCN(c3cccc(Cl)c3)CC2)c(OC)c1,15,-,-,-,56,-
Cc1ccccc1-n1ncc2c([N+](=O)[O-])cc([N+](=O)[O-])cc21,25,6.3,.,-,.,-
CCOc1cc2[nH]c(=S)n(CCC(=O)N3CCc4ccccc4C3)c(=O)c2cc1OCC,28,-,.,-,.,-
CCN(CC)c1ccc(NC(=O)c2cccnc2)c(C)c1,39.7,-,.,-,.,-
Cc1nc(CNS(=O)(=O)c2cc(F)ccc2F)cs1,-,-,-,-,-,.
O=[N+]([O-])c1ccc(NNC(=S)Nc2ccc(F)cc2)cc1,13.6,-,.,-,.,.
C#CCOC(=O)c1ccccc1C(=O)OCC#C,-,-,-,-,-,-
CCCCC(=O)Nc1ccc(NC(=O)c2cc(OC)c(OC)c(OC)c2)cn1,-,-,-,-,-,-
Nc1nc(SCC(=O)Nc2cc(-c3ccccc3)nn2-c2ccccc2)n[nH]1,.,.,.,.,.,-
CCOC(=O)CC(=O)CSc1ncnc2c1cnn2-c1ccccc1,-,-,-,-,-,-
CCCCNC(=O)NC1(C(F)(F)F)Oc2ccccc2O1,22,-,.,-,.,-
CC(C)NS(=O)(=O)c1ccc(OCC(=O)N2CCCC2)cc1,-,-,.,-,.,.
CCN(CC)CCSc1nc(O)c(C(C)C)c(=O)[nH]1,-,-,-,-,.,-
CN(/N=C/c1cccs1)c1cc(=O)n(C)c(=O)[nH]1,-,15,.,-,.,.
Cc1ccc(-n2nnc3c(=O)n(Cc4cc(C)ccc4C)cnc32)cc1,32.8,-,-,-,-,.
CCOC(=O)c1cnc(-n2nc(C)cc2C)nc1NCc1ccc2c(c1)OCO2,-,24,-,-,-,-
CCOC(=O)N1CCN(C(=O)CSc2cc(C)nc3c(-c4ccccc4OC)c(C)nn23)CC1,38.6,-,-,-,-,-
CCOCCn1c(C(C)O)nc2ccccc21 (centres undefined),-,-,.,-,.,.
O=C(CSc1n[nH]c(-c2ccccc2O)n1)N1CCCc2ccccc21,25,-,-,-,62,-
O=C(CNC(=O)c1ccc(Cl)cc1)OCC(=O)c1ccc2c(c1)OCCO2,.,.,.,.,.,-
CCn1c(SCC(=O)c2c[nH]c3ccccc23)nnc1-c1cccs1,-,-,-,-,58.2,-
Cc1nc2c(C(=O)NCCC(C)C)c[nH]n2c(=O)c1Cc1ccccc1F,-,11.8,.,-,.,-
Cc1nc(NC2=NCN(Cc3cccnc3)CN2)nc2c(C)cccc12,37,-,-,-,-,.
COc1ccc(C(=O)NCCc2cn3ccc(C)cc3n2)cc1,-,-,.,-,.,-
CN1CCN(c2ccccc2NC(=O)c2ccc(-c3ccc(Cl)cc3Cl)o2)CC1,31.6,5.8,.,-,.,-
SMILES,H69AR inhibit,HUVEC prolif 384,Ecoli tolC,Lung fibro prol,Jurkat viability,E coli WT exp
CC(OC(=O)c1ccccc1NCc1ccco1)C(=O)Nc1ncc(Cl)cc1Cl (centres undefined),-,-,61.2,-,.,-
COc1cccc(Oc2cnc(N)nc2-c2ccc(OC)cc2O)c1,16.6,-,-,-,91.0,-
COc1cc(NC(=O)Nc2ccccc2OC)c(OC)cc1NC(=O)CN1CCCCC1,-,-,-,-,-,-
COc1ccc(C2CC(C(F)(F)F)n3nc(C(=O)NCCN4CCOCC4)cc3N2)cc1 (centres undefined),.,.,-,.,-,-
CC1CCCCN1C(=O)CSc1nnc(-c2c[nH]c3ccccc23)o1 (centres undefined),22,-,-,-,-,-
O=C(Nc1cccc(C(F)(F)F)c1)N1CCC(c2nc(-c3ccc(F)cc3)no2)CC1,-,-,89,-,-,-
FC(F)(F)c1cccc(CN2CCCCCC2)c1,-,-,-,-,-,-
COc1ccc(-n2c(C)cc(C(=O)COC(=O)Cn3cnc4ccccc43)c2C)cc1,-,-,63,-,-,-
CCOc1ccccc1C(=O)NC(C(=O)OCC(=O)Nc1nnc(-c2ccccc2)o1)C(C)C (centres undefined),-,-,87,-,-,-
Cc1ccc(NC(=O)Cn2nnc(-c3ccccc3NC(=O)c3cccs3)n2)cc1,6.8,18.6,.,46.4,.,-
COCCNC(=O)c1cc2c(=O)n3cccc(C)c3nc2n1C,26.9,-,-,-,-,.
CCC(c1nnnn1CCc1ccccc1)N(Cc1ccco1)Cc1cc2cc(C)cc(C)c2[nH]c1=O (centres undefined),26.1,-,-,-,-,-
Cc1nc2ccccc2c2oc(C(=O)NC3CC3)cc12,-,-,-,-,-,-
COc1ccc(C(c2c[nH]c3ccccc23)c2c[nH]c3ccccc23)cc1O,7.2,-,.,-,.,-
COc1ccc(/C=N/n2cc(-c3ccc(OC)cc3)nc2N)cc1,25.1,-,-,-,-,-
COc1ccc(-c2nn(-c3ccccc3)cc2C(=O)n2nnc3ccccc32)cc1,22.6,-,.,-,.,-
O=C(CCn1c(=O)oc2ccccc21)N1CCOCC1,-,-,-,-,-,-
CCC1CCCCN1CCCNC(=O)c1ccc(CS(=O)(=O)Cc2ccccc2F)o1 (centres undefined),-,-,-,-,.,-
c1ccc2c(N3CCCCC3)nc(N3CCCC3)nc2c1,.,.,-,.,-,-
O=C(Nc1nccs1)C1CCN(S(=O)(=O)c2cnc[nH]2)CC1,-,-,-,-,-,-
COc1cc(C)c(CNc2cccc(C)c2)cc1C,-,-,.,-,.,-
OC1(c2cccc(C(F)(F)F)c2)CCN(c2ncnc3c2[nH]c2ccccc23)CC1,19,-,-,-,.,-
O=C(Nc1ccc(Cl)cc1)N1CCC(c2nc(-c3ccccc3Cl)no2)CC1,-,-,.,-,.,-
O=C(c1cn(-c2ccccc2)nc1-c1cccs1)N1CCN(c2ccccc2)CC1,10.6,-,.,-,.,-
Cc1ccc(-n2ncc3c(=O)[nH]c(SC(C)C)nc32)cc1,-,-,-,-,-,-
SMILES,H69AR inhibit,HUVEC prolif 384,Ecoli tolC,Lung fibro prol,Jurkat viability,E coli WT exp
CN1CCN(S(=O)(=O)c2ccc(Br)c3nsnc23)CC1,2.9,-,.,-,.,-
CCCn1c(SCc2ccccc2)nc2c1c(=O)[nH]c(=O)n2C,-,-,-,-,-,-
CC(NC(=O)c1cc2sccc2n1C)c1ccc2c(c1)OCCO2 (centres undefined),.,.,-,.,-,-
Cc1nnc2sc(-c3ccc(NC(=O)c4ccc(-c5ccc(Cl)cc5Cl)o4)cc3)nn12,8.2,28.4,-,-,-,.
Cc1nc(C(=O)Nc2ccc(F)cc2)nn1-c1ccc([N+](=O)[O-])cc1,.,.,.,.,.,-
CC(C)COc1ccc(/C(=N/O)c2ccccc2)cc1,-,-,.,-,.,-
O=C(OCc1ccc(F)cc1)c1ccc2c(c1)-c1ccccc1C2=O,.,.,.,.,.,-
CN1Cc2cc(C(=O)c3ccccc3O)cnc2NC1=O,25,-,.,-,.,-
CCCc1[nH]nc2c1C(c1ccc(OC)c(CSC3=NCCS3)c1)C(C#N)=C(N)O2 (centres undefined),-,-,86.9,-,-,-
COCCn1c(C)cc(C(=O)CSc2nc3ccccc3o2)c1C,-,25,-,-,-,-
CCc1cc2c3c(c1)/C(=C1/SC(N)=NC1=O)C(=O)N3C(C)(C)C=C2C,.,.,.,.,.,-
CCOc1cccc(C(=O)Nc2ccc(N(CC)CC)cc2)c1,20,-,-,-,-,-
O=c1[nH]n(-c2cccc3cccnc23)c(=O)c2ccccc12,.,-,-,-,-,-
Cc1onc(-c2ccccc2Cl)c1C(=O)N1CCc2ccccc21,-,-,-,-,-,-
